Compound activity as filed in PubChem.
Mdm2-MdmX inh = human Mdm2/MdmX binding inhibition; 330,000 compounds, 3% hits; O15151+Q00987; SaOS-2 split-luciferase Mdm2/MdmX complementation, luminescence; inhibition, % at 8 µM;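 active means inhibition of at least 50% at 8 µM in the primary screen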
XBP1 UPR activ = adaptive UPR (XBP1) activation | AID 463104 | activation, % at 20 µM | CHO-XBP1 luciferase reporter, IRE1-XBP1 UPR activation, luminescence; percent of tunicamycin response, DMSO as zero | 330,000 compounds, 0.33% hits;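 active means versus positive control, 20 µM dose yields 30% or more activation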
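Material: CHO-XBP1 cells stably carrying IRE1-XBP1-driven luciferase reporter / Amount: 1000 cells per well / Compound: 20 µM, 1% DMSO / Times: 6 h treatment, 37 °C / Detection: luciferase luminescence / Measure: % activation of reporter signal versus tunicamycin and DMSO controls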
ABHD5 PLIN5 PPI = inhibitors of human ABHD5-perilipin-5 interaction; Split G. princeps luciferase complementation, luminescence, 4 h; AID 602281; Q00G26+Q8WTS1; inhibition, % at 4 µM; 360,000 compounds, 0.78% hits;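 active means inhibition above the mean inhibition across every tested compound plus 3 SD, cut at about 22% in these data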
UPR CHOP act = activators of apoptotic arm of unfolded protein response (CHOP); CHO-CHOP luciferase reporter, UPR activation, luminescence; percent of tunicamycin response over DMSO baseline; activation, % at 10 µM; 330,000 compounds, 0.34% hits;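 active means at 10 µM dose, activation of 40% or more, normalized to positive control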
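Assay system: CHO-CHOP cells, stable luciferase reporter of PERK-eIF2a-CHOP signalling / Buffer or medium: F12 plus 10% serum / Compound dosing: one dose, 10 µM in 0.5% DMSO / Times: 6 h compound treatment, 37 °C / Technique: luciferase luminescence / Read-out: % reporter activation, DMSO baseline versus tunicamycin full activation / Benchmarks: tunicamycin and DMSO controls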
Exocytosis inh = lytic granule exocytosis inhibition; TALL-104 LAMP-1 surface exposure, flow cytometry; cells stimulated with thapsigargin and PMA; inhibition, % at 10 µM; 360,000 compounds, 0.66% hits;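 active means inhibition above about 55%, limit read from the data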
Each line names hits and unclear results; the compound was inactive in the other large screens; ! = a repeat was not active. This is a sample that favours compounds with a hit; in the whole collection about 4% have one here.

COc1ccccc1C(=O)Nc1nnc(-c2ccc(Cl)cc2)o1	none
CCn1c(C)nc2cc(C(=O)NNC(=O)Nc3ccc(Cl)c(Cl)c3)ccc21	none (no result: ABHD5 PLIN5 PPI, Exocytosis inh)
O=C1c2cccc3cccc(c23)C(=O)N1CCN1CCN(C(=S)Nc2ccc(F)cc2)CC1	UPR CHOP act 43 (no result: ABHD5 PLIN5 PPI, Exocytosis inh)
O=C(c1cccc(Cl)c1)N1CCC(=O)N(C(COCc2cccc(Cl)c2)Cc2ccccc2)CC1 (centres undefined)	none
Cc1cc(Cl)ccc1NNC(N)=S	Exocytosis inh 62
O=C1c2ccccc2C(=O)c2c([N+](=O)[O-])ccc(O)c21	Exocytosis inh 59
Cc1ccc(-c2nc3ncccc3o2)cc1NC(=O)c1cccs1	none
C(=Nc1cccc2c(N=Cc3ccco3)cccc12)c1ccco1	Exocytosis inh 103
NNC(=O)CSc1cccc2cccnc12	none
CC1(C)C2CC[C@]3(C)C(CC=C4[C@@H]5C[C@@](C)(CO)[C@@H]6C[C@@]5(CC[C@]43C)C(=O)O6)[C@@]2(C)CC[C@@H]1O (some centres undefined)	none (no result: ABHD5 PLIN5 PPI, Exocytosis inh)
Cn1c(=O)c2c(-c3ccc(C(C)(C)C)cc3)n(CC3CCCO3)cc2n(C)c1=O (centres undefined)	none
CCN(CC)C(=S)SSC(=S)N(CC)CC	UPR CHOP act 158, Exocytosis inh 64
N/C(=N\OC(=O)Cc1cccs1)c1ccccc1	none
CC(/C=C/c1ccco1)=N/NC(=O)c1ccccc1Cl	ABHD5 PLIN5 PPI 22
Cc1sc2ccc3sccc3c2[n+]1C	Exocytosis inh 83
CC(C)/C=C1\CC/C(=C\c2ccc(N(C)C)cc2)C1=O	Exocytosis inh 56
COCCCn1c(SCCc2ccccc2)nc2cc(OC)c(OC)cc2c1=N	Exocytosis inh 60
N#C/C(=C/c1ccc(OCc2ccc(C(=O)O)cc2)cc1)C(=O)Nc1ccccc1	none
Oc1c(C=C2N=c3ccccc3=N2)sc(=S)n1-c1ccc2ccccc2c1	Exocytosis inh 59
CCN1/C(=N\N)c2cccc3cccc1c23	Exocytosis inh 95
O=C(NNC(=O)c1ccncc1)Nc1cccc([N+](=O)[O-])c1	Exocytosis inh 90
C#CCOCCOCCOCCNc1nc(N2CCN(C(=O)CCCCCCCCCCNC(=O)[C@@H](CCC(=O)O)n3cc(CCCCCN)nn3)CC2)nc(N2CCN(C(=O)CCCCCCCCCCNC(=O)[C@H](CO)n3cc(CCCSC)nn3)CC2)n1	ABHD5 PLIN5 PPI 47
CC(=O)C1=C(C)NC(SCC(=O)c2cc(Cl)ccc2Cl)=C(C#N)C1c1ccco1 (centres undefined)	ABHD5 PLIN5 PPI 22
COC(=O)c1cc(Br)c(=O)n(CCN2CCCCC2)c1	none
Cc1cccc(NCc2nc(SCC(=O)Nc3ccccc3)n[nH]2)c1	none
O=C(CN1C(=O)NC2(CCCCC2)C1=O)Nc1cccc(Cl)c1Cl	none
CC(=O)N/C(=N/c1nc(C)cc(C)n1)Nc1ccc(C)cc1C	Exocytosis inh 66
CN(C)CCCN(C(=O)COc1ccc(Cl)cc1)c1nc2cc3c(cc2s1)OCO3	ABHD5 PLIN5 PPI 23
O=C(O)C(c1ccccc1)N1C(=O)/C(=C/c2cccs2)SC1=S (centres undefined)	none
CCc1cccc2c(C(=O)CSc3nncn3-c3ccc(OC)cc3)c[nH]c12	none
COCCN1C(=O)/C(=C/c2ccc(OCc3ccc(C(=O)O)cc3)c(OC)c2)SC1=Nc1ccccc1	Exocytosis inh 79
Cc1ccccc1-c1nc(S(=O)(=O)c2ccc(Br)cc2)c(NCc2cccnc2)o1	Exocytosis inh 76
CC12CCC(C(=O)N(CC(O)CN3CCN(Cc4ccccc4)CC3)C1=O)C2(C)C (centres undefined)	none
O=C(CSc1nnc(-c2ccccc2)c(-c2ccccc2)n1)NCc1ccco1	none
Cn1cccc1/C=C1\SC(=Nc2ccccc2)NC1=O	Exocytosis inh 56
CCN(CC)c1ccc(/C=N/NC(=O)CNC(=O)c2ccc3c(c2)OCCO3)cc1	Exocytosis inh 74
CN(C)C1(CNC(=O)C2CCN(S(=O)(=O)c3cc(Cl)ccc3Cl)CC2)CCCCC1	none
CN(C)/C=N/c1sc2c(c1C(N)=O)CCCC2	none
CC(=O)OCCOc1nc(NC(C)C)nc(NC(C)C)n1	none
CN(C)CCCNS(=O)(=O)c1ccc(NC2CCCCCC2)c([N+](=O)[O-])c1	Exocytosis inh 60
CCN1C(c2ccccc2)=C(c2ccccc2)S/C1=C/C=C1\SC(=S)N(C)C1=O	Exocytosis inh 59 (no result: Mdm2-MdmX inh, XBP1 UPR activ, UPR CHOP act)
C/C(=N\Nc1ccc(S(=O)(=O)Nc2ccc(Cl)cc2)cc1[N+](=O)[O-])c1ccc(N2CCOCC2)cc1	none
COc1ccc(NC(=O)c2cc(-c3ccc(C)o3)nc3ccccc23)c(OC)c1	none
O=C(COc1ccccc1/C=C\c1nc(O)c([N+](=O)[O-])c(=O)[nH]1)Nc1ccccc1	ABHD5 PLIN5 PPI 23 (no result: Mdm2-MdmX inh, XBP1 UPR activ, UPR CHOP act)
Cc1ccc(C)c2[nH]c(=O)c(CN(CCCN(C)C)C(=O)NCc3ccccc3)cc12	none
CN1CCN(C(=O)c2cnn3c(C(F)(F)F)cc(-c4cccs4)nc23)CC1	none
N#CC1=C(N)C(C#N)(C#N)[C@H](c2ccoc2)[C@H]2CN(Cc3ccccc3)CC=C12	XBP1 UPR activ 37
Cc1ccc(C)n1-c1nn(S(=O)(=O)c2cccc3cccnc23)c2cccc(F)c12	none
COc1ccc(NC2=NCCC2)cc1	none
CN1CCN(C(c2ccccc2)c2ccc(Cl)cc2)CC1 (centres undefined)	none
CCOc1cc(/C=C2\C(=O)N(c3nc(-c4ccc(Br)cc4)cs3)N=C2c2ccccc2)ccc1O	XBP1 UPR activ 99, UPR CHOP act 642
C[C@H](O)[C@@H]1CN2CCc3c([nH]c4ccccc34)[C@@H]2C[C@@H]1N(C)C(=O)Nc1cccc2ccccc12	Exocytosis inh 74 (no result: Mdm2-MdmX inh, XBP1 UPR activ, UPR CHOP act)
COc1ccc(NC2C=CS(=O)(=O)C2)cc1 (centres undefined)	none
Cn1c(N)c(C(=O)c2ccccc2)c(=O)n(C)c1=O	none
CCC(C)NC(=O)c1ccc2c(Cl)c3c(nc2c1)CCC3 (centres undefined)	none
